Consider one molecule from ChEMBL document CHEMBL4396943, “The tetrahydroxanthone-dimer phomoxanthone A is a strong inducer of apoptosis in cisplatin-resistant solid cancer cells” (Bioorg Med Chem, 2019).

In assay [1] the test system is J82. In words: Antiproliferative activity against human cisplatin resistant J82 cells assessed as reduction in cell viability incubated for 72 hrs by MTT assay. Format: functional, cell-based. As to conditions: J82, 72 h. A digest of the protocol:
(§1)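 Cells seeded overnight in 96-well plates, then exposed to increasing concentrations (compound dissolved in DMSO, diluted in medium) for the stated time. MTT (5 mg/ml in PBS) added for 15 min, formazan dissolved in DMSO, absorbance read at 544 nm minus 690 nm background. IC50 = concentration giving 50% signal decrease. At least three independent experiments in triplicate.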
A general note: Tetrazolium assays rely on reduction of a dye to a coloured formazan, in cell work by metabolically active cells.

Assay [2] relates to A2780. In words: Antiproliferative activity against human A2780 cells assessed as reduction in cell viability incubated for 24 hrs by MTT assay. The format is functional, cell-based. As to conditions: A2780, 24 h. The essentials: as §1
Assay [3] relates to A2780cisR. In words: Induction of apoptosis in human A2780cisR cells assessed as decrease in cIAP expression at 5 uM incubated for 24 hrs by proteome profiler analysis. The format is functional, cell-based. The essentials: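 A2780 and A2780CisR cells treated 24 h with 5 µM PXA; apoptosis-related proteins profiled with a human apoptosis antibody array following kit instructions.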

Assay [4] concerns MDA-MB-231. Kind of assay: Antiproliferative activity against cisplatin-resistant human MDA-MB-231 cells assessed as reduction in cell viability incubated for 72 hrs by MTT assay. The format is functional, cell-based. The note with it: MDA-MB-231, 72 h. A digest of the protocol: as §1
The test system of assay [5] is A2780. In words: Cell cycle arrest in human A2780 cells assessed as accumulation at G1 phase incubated for 24 hrs by propidium iodide staining based flow cytometry. The format is functional. A digest of the protocol:
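After 24 h exposure, cells washed in ice-cold PBS. About 2 million cells fixed in cold 70% ethanol at −20 °C for at least 24 h. Stained with 0.1% Triton X-100, 200 µg/ml RNase A and 20 µg/ml propidium iodide in PBS, 15 min at 37 °C in the dark. DNA content read by flow cytometry with doublet discrimination. Medium as untreated control, paclitaxel as G2/M control. Three independent experiments.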

Assay [6] concerns A2780. In words: Reduction of H2O2-induced ROS generation in human A2780 cells at 316 nM incubated for 18 hrs by H2DCFDA staining based flow cytometry. Format: functional, cell-based. The essentials: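 Cells plated overnight in growth medium (approx. 150,000 cells/well), exposed to compound for 18 h. Then washed with PBS and moved to phenol red-free RPMI-1640 without FBS or antibiotics. Loaded with 10 µM H2DCF-DA, 30 min, 37 °C, dark. One aliquot then given 250 µM H2O2 for 1 h at 37 °C in the dark. DCF fluorescence read by flow cytometry; three independent experiments.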
A general note: In flow cytometry, cells or beads pass a laser one at a time.

In assay [7] the test system is A2780. Kind of assay: Induction of apoptosis in human A2780 cells assessed as depolarization of mitochondrial membrane potential at 1 uM by TMRE staining based flow cytometry. Format: functional, cell-based. As to conditions: TDE = time-dependent effect. The essentials:
(§2)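 Cells seeded overnight; medium switched to FBS-free just before treatment to avoid TMRE ester cleavage. Exposure 1 h, 2 h or 24 h, then TMRE staining for 20 min. Cells trypsinized, centrifuged at 4 °C and read by flow cytometry. Medium as negative control, 20 µM CCCP as positive control. […]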

Assay [8] relates to A2780. Kind of assay: Antiproliferative activity against human A2780 cells assessed as reduction in cell viability incubated for 72 hrs by MTT assay. As to conditions: A2780, 72 h. Format: functional, cell-based. The essentials:
as §1

The subject of assay [9] is A2780. Kind of assay: Induction of apoptosis in human A2780 cells assessed as decrease in mitochondrial membrane potential at 1 uM incubated for 24 hrs by TMRE staining based flow cytometry. Format: functional, cell-based. A digest of the protocol:
as §2

For assay [10], the system named is J82. Kind of assay: Induction of apoptosis in human J82 cells assessed as mitochondrial membrane potential at 1 uM incubated for 2 hrs by hoechst 33342 staining based fluorescence microscopy. Format: functional, cell-based. The essentials:
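J82 cells treated 2 h with PXA, then labelled 20 min with TMRE plus Hoechst 33342. ΔΨm read by high-content fluorescence imaging. Untreated medium and 20 µM CCCP served as controls.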

For assay [11], the system named is MDA-MB-231. Kind of assay: Potency index, ratio of cisplatin IC50 to compound IC50 for antiproliferative activity in cisplatin-resistant human MDA-MB-231 cells assessed as reduction in cell viability incubated for 72 hrs by MTT assay. The format is functional. The essentials: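 Cells seeded in 96-well plates overnight, exposed 72 h to increasing concentrations. MTT (5 mg/ml) added for 15 min, formazan dissolved in DMSO, absorbance read at 544 nm with 690 nm background subtracted. IC50 is the concentration reducing signal by 50%. Three independent experiments in triplicate. CisR sublines made by weekly intermittent cisplatin exposure for 24–30 weeks.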

Another assay deals with KYSE-510. Kind of assay: Antiproliferative activity against human KYSE-510 cells assessed as reduction in cell viability incubated for 72 hrs by MTT assay. The note with it: KYSE-510, 72 h. The format is functional, cell-based. A digest of the protocol: as §1
In assay [12] the test system is J82. Kind of assay: Induction of apoptosis in cisplatin resistant human J82 cells assessed as increase in activation of caspase 3/7 at 30 uM incubated for 24 hrs by hoechst 33342 staining based fluorescence microscopy (reference value: 0.5%). The format is functional.
Assay [13] relates to A2780cisR. Kind of assay: Induction of apoptosis in human A2780cisR cells assessed as plasma membrane damage at 1 to 10 uM incubated for 24 hrs by propidium iodide staining based flow cytometry. Format: functional, cell-based. A digest of the protocol: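 Cells exposed to PXA for 24 h, trypsinised, pelleted at 4 °C, stained with 100 µg/ml propidium iodide, diluted in sheath fluid and read by flow cytometry. Positive control was 0.2% Triton X-100 (20 min). Three experiments, mean ± SEM.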

In assay [14] the test system is A2780cisR. In words: Ratio of IC50 for antiproliferative activity in human A2780cisR cells assessed as reduction in cell viability incubated for 24 hrs by MTT assay to IC50 for antiproliferative activity in human A2780cisR cells assessed as reduction in cell viability incubated for 72 hrs by MTT assay. The format is functional. A digest of the protocol:
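MTT assay as for the viability IC50s (overnight seeding, MTT 15 min, DMSO solubilisation, 544/690 nm), with PXA incubation for 24 h versus 72 h. IC50 is the concentration giving a 50% signal decrease. At least three independent experiments.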

Assay [15] deals with A2780cisR. Kind of assay: Antiproliferative activity against human A2780cisR cells assessed as reduction in cell viability incubated for 24 hrs by MTT assay. Format: functional, cell-based. A digest of the protocol:
as §1

Assay [16] relates to J82. Kind of assay: Induction of apoptosis in cisplatin resistant human J82 cells assessed as mitochondrial membrane potential at 1 uM incubated for 2 hrs by hoechst 33342 staining based fluorescence microscopy. Format: functional, cell-based. A digest of the protocol:
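J82CisR cells exposed 2 h, then labelled with TMRE and Hoechst 33342 for 20 min. TMRE signal imaged on a high-content fluorescence imaging platform. Untreated medium control and 20 µM CCCP positive control.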

The next assay has as its system HCT-116. In words: Antiproliferative activity against human HCT116 cells assessed as reduction in cell viability incubated for 72 hrs by MTT assay. The format is functional, cell-based. The note with it: HCT-116, 72 h. The essentials: as §1
The species entered for another assay is Homo sapiens. Kind of assay: Ratio of IC50 for induction of mitochondrial membrane depolarization in cisplatin resistant human J82 cells to IC50 for induction of mitochondrial membrane depolarization in human A2780cisR cells after 2 hrs by TMRE staining based flow cytometry. Format: functional, cell-based. A digest of the protocol: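 Cells seeded overnight; complete medium swapped for FBS-free medium just before treatment to avoid TMRE ester cleavage. Exposure to PXA for 1 h, 2 h or 24 h. TMRE staining 20 min, cells collected by trypsinisation, ΔΨm read by flow cytometry. Medium served as negative control, 20 µM CCCP as positive control. Mean ± SEM reported.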

The structures appear in SMILES notation. Activity calls are given as the source filed them. The rule behind the calls is not given here.

In the case of `CC(=O)OC[C@]12Oc3c(-c4ccc(O)c5c4O[C@@]4(COC(C)=O)C(=C(O)C[C@@H](C)[C@H]4OC(C)=O)C5=O)ccc(O)c3C(=O)C1=C(O)C[C@@H](C)[C@H]2OC(C)=O` [PHOMOXANTHONE A], the IC50 in the assay with J82 [1] is 2040 nM; in the assay with A2780 [2] (read-out: IC50) it was 1440 nM; in the assay with A2780 [2] (read-out: pIC50 (converted)), 1450 nM; in the assay on MDA-MB-231 [4] it was 4.37 µM; in the assay on A2780 [8] (read-out: IC50), 580 nM; in the assay on A2780 [8] (read-out: pIC50 (converted)) it was 575 nM. For the same molecule, the IC50 in the assay with KYSE-510 is 760 nM; in the assay on A2780cisR [15] (read-out: IC50), 1880 nM; in the assay with A2780cisR [15] (read-out: pIC50 (converted)), 1860 nM; in the assay with HCT-116 it was 1820 nM. In addition, the outcome in the assay on A2780cisR [3] and in the assay on A2780 [9] was Active. Further, the figures for the Activity result with A2780 [5], in the assay on A2780 [7] and in the assay with J82 [12] were “Dose-dependent effect”, “Tde” and 90%, respectively. Besides, in the assay with A2780 [6], the inhibition result is “inactive”. Besides, the outcome in the assay with J82 [10], in the assay with A2780cisR [13] and in the assay on J82 [16] was inactive. Moreover, the “Ratio IC50” value is 2 - 10 in the assay on MDA-MB-231 [11], 1.4 in the assay with A2780cisR [14] and 3 in the assay listed under Homo sapiens.
